Converted amounts (≈) assume the structure as drawn. The source made the active and inactive calls. The rule behind the calls is not given here.
Assays:
[1] = system: Escherichia coli; assay: Antibacterial activity against Escherichia coli TISTR 780 by two-fold broth dilution method; type: functional
[2] = system: Salmonella typhimurium; assay: Antibacterial activity against Salmonella typhimurium TISTR 292 by two-fold broth dilution method; type: functional, Salmonella enterica subsp. enterica serovar Typhimurium
[3] = system: Staphylococcus aureus; assay: Antibacterial activity against methicillin-resistant Staphylococcus aureus SK1 at >128 ug/mL by two-fold broth dilution method; type: functional, organism-based
Summary of the method: (§1)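 MRSA SK1 was tested in a panel with Gram-positive S. aureus TISTR 1466 and Gram-negative E. coli TISTR 780 and S. typhimurium TISTR 292. Values are in μg/mL.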

[4] = system: Staphylococcus aureus; assay: Antibacterial activity against Staphylococcus aureus TISTR 1466 at >128 ug/mL by two-fold broth dilution method; type: functional, organism-based
[5] = system: Staphylococcus aureus; assay: Antibacterial activity against methicillin-resistant Staphylococcus aureus SK1 by two-fold broth dilution method; type: functional; summary of the method: as §1
[6] = system: Staphylococcus aureus; assay: Antibacterial activity against Staphylococcus aureus TISTR 1466 by two-fold broth dilution method; type: functional

`COc1c(O)ccc2c(=O)c3c(O)c4c(c(CC=C(C)C)c3oc12)OC(C)(C)C=C4` was tested, and the MIC [1] was 128 µg/mL (≈ 313 µM), the MIC ([2]; Salmonella enterica) was 128 µg/mL (≈ 313 µM) and the MIC [3] was “inactive”. For the same compound, the MIC [4] was “inactive”.
For `C=CC(C)(C)c1c2c(c(O)c3c(=O)c4ccc(O)c(OC)c4oc13)C=CC(C)(C)O2`, the MIC [5] was 4 µg/mL (≈ 9.79 µM), the MIC [6] was 2 µg/mL (≈ 4.9 µM) and the MIC [1] was 128 µg/mL (≈ 313 µM). The MIC ([2]; Salmonella enterica) was 128 µg/mL (≈ 313 µM).
For `C=C(C)CC[C@@H]1C[C@]23CC4C(C)(C)c5ccccc5C(=O)C45C(=O)[C@@](CC=C(C)C)(C[C@@]1(C)[C@]52O)C3=O` (relative stereo), the MIC [6] was 128 µg/mL (≈ 256 µM), the MIC [1] was 128 µg/mL (≈ 256 µM) and the MIC ([2]; Salmonella enterica) was 128 µg/mL (≈ 256 µM). The MIC [3] was “inactive”.
`C=C(C)CC[C@@H]1C[C@@]2(CC=C(C)C)C(=O)[C@]3(CC=C(C)C)C[C@@]1(C)C2(O)/C(=C(/O)c1ccccc1)C3=O` (relative stereo) was tested, and the MIC [5] was 64 µg/mL (≈ 127 µM), the MIC [6] was 64 µg/mL (≈ 127 µM) and the MIC [1] was 128 µg/mL (≈ 255 µM). It also gave an MIC ([2]; Salmonella enterica) of 128 µg/mL (≈ 255 µM).
In the case of `COc1c(CC=C(C)C)c(O)c2c(=O)c3ccc(O)c(OC)c3oc2c1CC=C(C)C` [DOITUNGGARCINONE C], the MIC [5] is reported as 128 µg/mL (≈ 302 µM), the MIC [6] is reported as 128 µg/mL (≈ 302 µM) and the MIC [1] is reported as 128 µg/mL (≈ 302 µM).
For `COc1c(CC=C(C)C)c(O)c2c(=O)c3ccc(O)c(O)c3oc2c1CC=C(C)C` [DULXANTHONE B], the MIC [5] was 16 µg/mL (≈ 39 µM), the MIC [6] was 32 µg/mL (≈ 78 µM) and the MIC [1] was 128 µg/mL (≈ 312 µM). For the same compound, the MIC ([2]; Salmonella enterica) was 128 µg/mL (≈ 312 µM).
With `CC(C)=CCc1c(O)c(CC=C(C)C)c2oc3c(O)ccc(O)c3c(=O)c2c1O` [GARTANIN] the MIC [6] was 128 µg/mL (≈ 323 µM), the MIC [1] was 128 µg/mL (≈ 323 µM) and the MIC ([2]; Salmonella enterica) was 128 µg/mL (≈ 323 µM). For the same compound, the MIC [3] was “inactive”.
With `C=CC(C)(C)c1c2c(c(O)c3c(=O)c4ccc(O)c(O)c4oc13)C=CC(C)(C)O2` [MACLURAXANTHONE] the MIC [5] was 4 µg/mL (≈ 10.1 µM), the MIC [6] was 4 µg/mL (≈ 10.1 µM) and the MIC [1] was 128 µg/mL (≈ 325 µM).
With `CC(C)=CCc1c2c(c3oc4c(O)ccc(O)c4c(=O)c3c1O)C=CC(C)(C)O2` [MORUSIGNIN J] the MIC [6] was 128 µg/mL (≈ 325 µM) and the MIC [1] was 128 µg/mL (≈ 325 µM).
For `CN[C@H](CC(C)C)C(=O)N[C@H]1C(=O)N[C@@H](CC(N)=O)C(=O)N[C@H]2C(=O)N[C@H]3C(=O)N[C@H](C(=O)N[C@H](C(=O)O)c4cc(O)cc(O)c4-c4cc3ccc4O)[C@H](O)c3ccc(c(Cl)c3)Oc3cc2cc(c3O[C@@H]2O[C@H](CO)[C@@H](O)[C@H](O)[C@H]2O[C@H]2C[C@](C)(N)[C@H](O)[C@H](C)O2)Oc2ccc(cc2Cl)[C@H]1O` [VANCOMYCIN], the MIC [6] was 0.25 µg/mL (≈ 0.173 µM).
`C=C(C)CC[C@@H]1C[C@]2(CC=C(C)C)C(=O)/C(=C(\O)c3ccccc3)C(=O)[C@]3(CC=C(C)C)C[C@@]1(C)O[C@@]32O` [XEROPHENONE A] was tested, and the MIC [5] was 128 µg/mL (≈ 247 µM), the MIC [6] was “inactive” and the MIC [1] was 128 µg/mL (≈ 247 µM). It also gave an MIC ([2]; Salmonella enterica) of 128 µg/mL (≈ 247 µM).
For GENTAMICIN, the MIC [1] was 0.25 µg/mL and the MIC ([2]; Salmonella enterica subsp. enterica serovar Typhimurium) was 0.125 µg/mL.
